NPY-Y2 antag – NPY-Y2 receptor antagonists, primary screen, cell-based. Neuropeptide Y receptor type 2 (Homo sapiens), P49146. NPY-Y2 expressing cells, antagonist mode. actives 0.99% (n = 140,000). inhibition, % at 2.7 µM; in the data active = inhibition above about 17%
NPY2 pot ag – NPY-Y2 potentiators or agonists, primary screen, cell-based. cells expressing NPY-Y2, potentiator/agonist read-out. activation, % at 3.6 µM. actives 0.45% (n = 220,000); in the data active = activation above about 27%;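 note: cells stimulated with NPY near EC25 plus isoproterenol at EC100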
TbHK1 inh – Trypanosoma brucei hexokinase 1 inhibitors, primary screen, biochemical, G6PDH-coupled NADH absorbance, MLSCN library; recombinant TbHK1, G6PDH-coupled NADH A340; inhibition, % at 10 µM; actives 0.11% (n = 220,000); AID 1430, 2008;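 active = inhibition of 50% or more in the single-dose primary screen; inactive = inhibition below 50%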
NPY-Y1 antag – NPY-Y1 receptor antagonists, primary screen, cell-based; HEK293-CNG Y1 cells, membrane potential fluorescence; NPY at EC95, then isoproterenol; inhibition, % at 3.6 µM; actives 1% (n = 200,000);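 active = inhibition above the campaign mean inhibition of all tested compounds plus 3 SD, cut at about 20% in these data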
Target sequence (P25929 whole entry, looked up): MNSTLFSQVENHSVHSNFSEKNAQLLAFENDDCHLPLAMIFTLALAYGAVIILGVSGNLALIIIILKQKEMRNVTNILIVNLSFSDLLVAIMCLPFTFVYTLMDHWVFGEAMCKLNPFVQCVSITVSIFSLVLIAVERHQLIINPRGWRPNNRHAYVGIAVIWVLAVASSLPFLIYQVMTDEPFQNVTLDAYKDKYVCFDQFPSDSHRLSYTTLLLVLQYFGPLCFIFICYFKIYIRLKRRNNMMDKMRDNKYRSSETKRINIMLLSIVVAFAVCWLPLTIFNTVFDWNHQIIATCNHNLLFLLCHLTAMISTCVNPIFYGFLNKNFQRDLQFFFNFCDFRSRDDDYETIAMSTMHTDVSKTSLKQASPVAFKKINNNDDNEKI
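Benchmarks – high control isoproterenol alone, low control NPY with isoproterenol · Material – HEK293 Y1/CNG channel cell line · Times – dye 3 h, compound 60 min room temperature, stimulation 45 min · Probe or stimulus – NPY (25 nM), isoproterenol (1 µM), Ro 20-1724 (25 µM) · Evaluation – % inhibition of NPY effect · Signal – fluorescence, membrane potential probe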
m-calpain inh – inhibitors of pig calpain II, primary screen, biochemical, fluorogenic peptide substrate, 1536-well. actives 0.37% (n = 220,000). inhibition, % at 16 µM. purified calpain II, 30 min. AID 1236, 2008;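 active = inhibition above about 50%, limit read from the data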
NPY-Y1 PAM-ag – NPY-Y1 receptor potentiators or agonists, primary screen, cell-based; Neuropeptide Y receptor type 1 (Homo sapiens), P25929; NPY-Y1 expressing cells, potentiator/agonist activation; activation, % at 3.6 µM; actives 0.37% (n = 220,000); AID 1304, 2008; in the data active = activation above about 33%, passing the limit was not always enough;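 note: cells stimulated with NPY at EC10 then isoproterenol at EC100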
NPY-Y2 confirm – NPY-Y2 potentiators or agonists, confirmation, cell-based | shares compounds with NPY2 pot ag | cell-based NPY-Y2 potentiator/agonist assay | AID 1539, 2009 | actives 20% (n = 450) | activation, % at 3.6 µM; in the data active = activation above about 33%
NPY-Y1 potentiator – NPY-Y1 potentiators or agonists, counter-screen for NPY-Y2 potentiator project, cell-based, fluorescence. Y1 HEK293-CNG cells, membrane potential fluorescence. actives 20% (n = 450). activation, % at 3.6 µM. shares compounds with NPY2 pot ag; in the data active = activation above about 45%;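 note: cells stimulated with submaximal NPY then isoproterenol with phosphodiesterase inhibitor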
NPY-Y1 ag 2 – NPY-Y1 direct agonists, selectivity assay for NPY-Y2 potentiator project, cell-based, fluorescence; shares compounds with NPY2 pot ag; HEK293 Y1-CNGC, membrane potential fluorescence, agonism; activation, % at 3.6 µM; actives 37% (n = 450);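 active = activation above the mean of DMSO-only control wells plus 3 SD, cut at about 18% in these data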;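 note: cells stimulated with 1 µM isoproterenol plus the PDE inhibitor Ro 20-1724; Y1 agonists lower the membrane potential dye signal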
CNGC inh – CNGC cAMP sensor activity inhibitors, counter-screen for NPY-Y2 potentiator project, cell-based, HEK293-CNG parental, membrane potential fluorescence; shares compounds with NPY2 pot ag; actives 32% (n = 450); inhibition, % at 3.6 µM; isoproterenol cAMP;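 active = inhibition above the control-well mean plus 3 SD of those wells, cut at about 22% in these data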
Y2 agonist ctr – NPY-Y2 direct agonists, counter-screen for NPY-Y2 potentiator project, cell-based, fluorescence | shares compounds with NPY2 pot ag | HEK293 Y2/CNGC cells, membrane potential fluorescence, agonist mode | activation, % at 3.6 µM | actives 56% (n = 450) | AID 1710, 2009;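 active = activation above the mean of solvent-only control wells plus 3 SD, cut at about 10% in these data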;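 note: cells stimulated by isoproterenol with no NPY added so direct agonism is tested; agonism lowers probe fluorescence through less cAMP and CNG channel opening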
Hits are given with their value; i = inactive; nt = no result given. Hits are enriched below; roughly 2.3% of the tested compounds scored in any of these assays.

SMILES | NPY-Y2 antag | NPY2 pot ag | TbHK1 inh | NPY-Y1 antag | m-calpain inh | NPY-Y1 PAM-ag | NPY-Y2 confirm | NPY-Y1 potentiator | NPY-Y1 ag 2 | CNGC inh | Y2 agonist ctr
Cc1cc(C)nc(N2CCCC(C(=O)NCc3ccc4c(c3)OCO4)C2)n1 (configuration not stated) | nt | 72 | i | i | i | i | i | i | i | i | i
FC(F)(F)c1cnc(NNC(=S)Nc2ccc(Cl)cc2)c(Cl)c1 | i | 42 | i | i | i | i | i | i | i | i | 16
Cc1ccc(C(C)C)c(OCC(=O)Nc2ccccc2N2CCN(C)CC2)c1 | i | i | i | i | i | i | nt | nt | nt | nt | nt
O=C(c1cc(COc2c(F)cccc2F)on1)N1CCC(c2ccncc2)CC1 | nt | 36 | i | i | i | i | i | i | i | i | i
O=C1C2CC=CCC2C(=O)N1c1ccc(NCCc2ccc(O)cc2)c([N+](=O)[O-])c1 (configuration not stated) | i | 46 | i | i | i | i | i | i | i | i | 13
O=[N+]([O-])c1cccc2c(N3CCOCC3)ccnc12 | nt | 40 | i | i | i | i | i | i | i | i | 13
CC(C)Cn1c(N)c(C(=O)COC(=O)CC23CC4CC(CC(C4)C2)C3)c(=O)n(C)c1=O | i | 38 | i | i | 71 | i | i | i | i | i | i
COc1cccc(C(=O)Nc2sc3c(c2C#N)CCN(C(C)=O)C3)c1 | nt | i | i | i | i | i | nt | nt | nt | nt | nt
COc1ccc(NS(=O)(=O)c2ccc(NC(=O)c3ccc(CN4CCOCC4)cc3)cc2)cc1 | nt | 24 | i | i | i | i | i | i | i | i | i
O=C1c2ccccc2C(=O)c2c1ccc(C(=O)N1CCCCC1)c2NCCO | i | i | i | i | i | i | nt | nt | nt | nt | nt
O=S(=O)(Nc1nc2ccccc2nc1Nc1cccc(S(=O)(=O)N2CCCCC2)c1)c1ccccc1 | i | 38 | i | i | i | i | 74 | 68 | 65 | 44 | 58
CC(c1ccccc1)N(CCC(c1ccccc1)C1CCOC(C)(C)C1)C(=O)c1ccco1 (configuration not stated) | i | i | i | i | i | i | nt | nt | nt | nt | nt
CC1CCCCC1NS(=O)(=O)c1ccc(S(=O)(=O)NCc2ccncc2)cc1 (configuration not stated) | i | 37 | i | i | i | i | i | i | i | i | i
CSC1=NCCN1S(=O)(=O)c1ccccc1 | nt | i | i | i | i | i | nt | nt | nt | nt | nt
Cc1ccc(C(=O)c2c(C)oc3c2C(=O)C(=O)c2ccccc2-3)cc1 | i | i | i | i | i | i | nt | nt | nt | nt | nt
COc1ccccc1NC(=O)COc1ccc(Br)cc1CO | i | i | i | i | i | i | nt | nt | nt | nt | nt
Cc1ccc(C)c(NC(=O)C2CCCN2S(=O)(=O)c2ccc3c(c2)n(C)c(=O)c(=O)n3C)c1 (configuration not stated) | i | i | i | i | i | i | nt | nt | nt | nt | nt
COc1ccc(CCNc2ccc(N3C(=O)CC(C)C3=O)cc2[N+](=O)[O-])cc1OC (configuration not stated) | nt | 37 | i | i | i | i | i | i | i | i | i
Cc1ccc2sc(N(CCCN(C)C)C(=O)c3ccc(Br)s3)nc2c1C | nt | 52 | i | i | i | i | 69 | 78 | 84 | 62 | 65
N#Cc1nc(COc2cccc(Cl)c2)oc1N1CCCC1 | i | i | i | i | i | i | nt | nt | nt | nt | nt
Cc1c(Br)c([N+](=O)[O-])nn1CC(=O)NCCc1c[nH]c2ccccc12 | nt | i | i | i | i | i | nt | nt | nt | nt | nt
COc1ccc2nc(NC(=O)CSc3nccc(C)n3)sc2c1 | i | 35 | i | i | i | i | i | 46 | 53 | 40 | 51
O=C(Nc1ccccc1C(=O)N1CCCC1)c1ccc(Cl)c([N+](=O)[O-])c1 | nt | 28 | i | i | i | i | i | i | i | i | 10
Cc1cccc(Oc2ccc(S(=O)(=O)N3CCCCC3)cc2N)c1 | nt | i | i | i | i | i | nt | nt | nt | nt | nt
CS(=O)(=O)NCc1nnc(SCc2ccc(C(F)(F)F)cc2)o1 | nt | 102 | i | nt | i | i | i | i | i | i | i
SMILES | NPY-Y2 antag | NPY2 pot ag | TbHK1 inh | NPY-Y1 antag | m-calpain inh | NPY-Y1 PAM-ag | NPY-Y2 confirm | NPY-Y1 potentiator | NPY-Y1 ag 2 | CNGC inh | Y2 agonist ctr
CCN(CC)C1=C(Cl)C(=O)C(Cl)C12OCCO2 (configuration not stated) | nt | i | i | nt | i | i | nt | nt | nt | nt | nt
CC12CCC(C(=O)N/N=C/c3ccc(O)cc3)(OC1=O)C2(C)C (configuration not stated) | nt | i | i | nt | i | i | nt | nt | nt | nt | nt
CN(C)CCCN(C(=O)c1ccc(Br)s1)c1nc2cc3c(cc2s1)OCO3 | nt | 43 | i | i | i | i | 67 | 79 | 55 | 66 | 63
O=C1COc2ccc(C(=O)COC(=O)c3cc(S(=O)(=O)NCc4ccccc4)ccc3O)cc2N1 | nt | 98 | i | nt | i | i | i | i | i | i | i
O=C(CC(=O)NC1CCCCC1)N/N=C/c1ccccc1F | nt | i | i | i | i | i | nt | nt | nt | nt | nt
Cc1ccccc1Nc1nnc(SCc2nc3ccccc3c(=O)[nH]2)s1 | nt | i | i | i | i | i | nt | nt | nt | nt | nt
CCCCc1nnc(NC(=O)C(C)Sc2nc(O)c(Cc3ccccc3)c(=O)[nH]2)s1 (configuration not stated) | nt | i | i | i | i | i | nt | nt | nt | nt | nt
COc1ccc(-n2c(C)cc(C(=O)COC(=O)Cn3cnc4ccccc43)c2C)cc1 | i | 38 | i | i | i | i | i | i | i | i | i
